Data as given in ChEMBL document CHEMBL3994636, “New tools in nucleoside toolbox of tick-borne encephalitis virus reproduction inhibitors” (Bioorg Med Chem Lett, 2017).
The source made the active and inactive calls. The rule behind the calls is not given here.

Key:
[1] = test system: Tick-borne encephalitis virus; experiment: Antiviral activity against […] Absettarov infected in PEK cells assessed as inhibition of viral reproduction preincubated with virus for 1 hr followed by addition to PEK cells measured after 1 hr by gentian violet staining based plaque reduction assay; format: functional, cell-based
[2] = test system: Tick-borne encephalitis virus; experiment: Antiviral activity against […] Absettarov infected in PEK cells assessed as inhibition of viral reproduction at 50 uM preincubated with virus for 1 hr followed by addition to PEK cells measured after 1 hr by gentian violet staining based plaque reduction assay relative to control; format: functional
[3] = Cytotoxicity against PEK cells after 7 days; format: cell-based, Sus scrofa; details: pig
[4] = Cytotoxicity against PEK cells after 24 hrs; format: cell-based, Sus scrofa; details: pig
In short: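 PEK (porcine embryo kidney) cells were exposed to compound at 50 μM for 24 h and examined for cytotoxicity.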

| Compound | EC50 [1] [µM] | inhibition [2] | CC50 at 168 h [3] [µM] | inhibition at 50 µM [2] [%] | CC50 at 24 h [4] [µM] |
| --- | --- | --- | --- | --- | --- |
| Cn1cnc2c(ncn2[C@@H]2O[C@H](CO)[C@@H](O)[C@H]2O)c1=N | > 50 | inactive | – | – | – |
| Cc1cn([C@@H]2O[C@H](CO)[C@@](C)(O)[C@H]2O)c(=O)[nH]c1=O | > 50 | inactive | – | – | – |
| CC(C)(C)[Si](C)(C)OC[C@H]1O[C@@H](n2cnc3c(NCc4ccccc4)ncnc32)[C@H](O)[C@@H]1O | 20 | – | > 50 | 50 | > 50 |
| OC[C@H]1O[C@@H](n2cnc3c(NCc4ccc5ccc6cccc7ccc4c5c67)ncnc32)[C@H](O)[C@@H]1O | 6 | – | 9 | 50 | > 50 |
| CC(C)C(=O)Nc1nc2c(ncn2[C@@H]2O[C@H](CO)[C@@H](O)[C@H]2O)c(=O)[nH]1 | > 50 | inactive | – | – | – |
| c1ccc(CNc2ncnc3[nH]cnc23)cc1 [6-BENZYLAMINOPURINE] | > 50 | inactive | – | – | – |
| OC[C@H]1O[C@@H](n2cnc3c(NCC#Cc4ccccc4)ncnc32)[C@H](O)[C@@H]1O | > 48 | inactive | – | – | – |
| CC(C)=CCNc1ncnc2c1ncn2[C@@H]1O[C@H](CO)[C@@H](O)[C@H]1O [RIBOPRINE] | > 50 | inactive | – | – | – |
| OC[C@H]1O[C@@H](n2cnc3c(NCc4ccc5ccccc5c4)ncnc32)[C@H](O)[C@@H]1O | > 50 | inactive | – | – | – |
| CC1(C)[C@H]2CC=C(CNc3ncnc4c3ncn4[C@@H]3O[C@H](CO)[C@@H](O)[C@H]3O)[C@@H]1C2 | > 50 | inactive | – | – | – |
| CC(C)[Si](OC[C@H]1O[C@@H](n2cnc3c(NCc4ccccc4)ncnc32)[C@H](O)[C@@H]1O)(C(C)C)C(C)C | 5 | – | > 50 | 50 | > 50 |
| OC[C@H]1O[C@@H](n2cnc3c(NCc4ccccc4)ncnc32)[C@H](O)[C@@H]1O [N6-BENZYLADENOSINE] | > 50 | inactive | > 50 | – | > 50 |
| CC(C)=CCC/C(C)=C\CNc1ncnc2c1ncn2[C@@H]1O[C@H](CO)[C@@H](O)[C@H]1O | > 50 | inactive | – | – | – |
| C=C(C)[C@@H]1CC=C(CNc2ncnc3c2ncn3[C@@H]2O[C@H](CO)[C@@H](O)[C@H]2O)CC1 | > 50 | inactive | – | – | – |
| c1ccc(CNc2ncnc3nc[nH]c23)cc1 [6-BENZYLAMINOPURINE] | – | – | > 50 | – | > 50 |
| OC[C@H]1O[C@@H](n2cnc3c(NC4CCCCC4)ncnc32)[C@H](O)[C@@H]1O | > 50 | inactive | – | – | – |

| Compound | EC50 [1] [µM] | inhibition [2] | CC50 at 168 h [3] [µM] | inhibition at 50 µM [2] [%] | CC50 at 24 h [4] [µM] |
| --- | --- | --- | --- | --- | --- |
| O=C(Nc1ccn(C2O[C@H](CO)[C@@H](O)[C@H]2O)c(=O)n1)c1ccccc1 (stereo partly specified) | > 50 | inactive | – | – | – |
| OC[C@H]1O[C@@H](n2cnc3c(NCc4ccco4)ncnc32)[C@H](O)[C@@H]1O [KINETIN RIBOSIDE] | > 50 | inactive | – | – | – |
| O[C@@H]1[C@H](O)[C@@H](COC(c2ccccc2)(c2ccccc2)c2ccccc2)O[C@H]1n1cnc2c(NCc3ccccc3)ncnc21 | 2 | – | 9 | 50 | > 50 |
| OC/C=C\CNc1ncnc2c1ncn2[C@@H]1O[C@H](CO)[C@@H](O)[C@H]1O | > 50 | inactive | – | – | – |
| C[C@@]1(O)[C@@H](CO)O[C@@H](n2cnc3c(=O)[nH]c(N)nc32)[C@@H]1O | > 50 | inactive | – | – | – |
| O=C(Nc1nc2c(ncn2[C@@H]2O[C@H](CO)[C@@H](O)[C@H]2O)c(=O)[nH]1)c1ccccc1 | > 50 | inactive | – | – | – |
| C#CCNc1ncnc2c1ncn2[C@@H]1O[C@H](CO)[C@@H](O)[C@H]1O | > 50 | inactive | – | – | – |
| OC[C@H]1O[C@@H](n2cnc3c(NCc4c5ccccc5cc5ccccc45)ncnc32)[C@H](O)[C@@H]1O | 15 | – | > 50 | 50 | > 50 |
| OC[C@H]1O[C@@H](n2cnc3c(NC(c4ccccc4)(c4ccccc4)c4ccccc4)ncnc32)[C@H](O)[C@@H]1O | > 50 | inactive | – | – | – |
| OC[C@H]1O[C@@H](n2cnc3c(NC/C=C/c4ccccc4)ncnc32)[C@H](O)[C@@H]1O | > 50 | inactive | – | – | – |
| C[C@@]1(O)[C@@H](CO)O[C@@H](n2ccc(N)nc2=O)[C@@H]1O | > 50 | inactive | – | – | – |
| CC(C)=CCC/C(C)=C/CNc1ncnc2c1ncn2[C@@H]1O[C@H](CO)[C@@H](O)[C@H]1O | > 50 | inactive | – | – | – |
| C[n+]1cn([C@@H]2O[C@H](CO)[C@@H](O)[C@H]2O)c2nc(N)nc([O-])c21 | > 50 | inactive | – | – | – |
| C[C@@]1(O)[C@@H](CO)O[C@@H](n2ccc(=O)[nH]c2=O)[C@@H]1O | > 50 | inactive | – | – | – |
| CNc1ncnc2c1ncn2[C@@H]1O[C@H](CO)[C@@H](O)[C@H]1O | > 50 | inactive | – | – | – |
| C=CCC#CCNc1ncnc2c1ncn2[C@@H]1O[C@H](CO)[C@@H](O)[C@H]1O | > 50 | inactive | – | – | – |
